The text below walks through data of ChEMBL document CHEMBL5537213, “Cytotoxicity of phosphoramidate, bis-amidate and cycloSal prodrug metabolites against tumour and normal cells” (RSC Med Chem, 2024).

Calls of active or inactive are those of the source. The rule behind the calls is not given here.

Series [1] concerns GL261. In words: Antiproliferative activity against mouse GL261 cells transfected with luciferase gene assessed as reduction in ATP release at 256 uM incubated for 72 hrs in presence of D-luciferin by luminescence based SpectraMax M5 microplate reader analysis. Type of series: functional, cell-based. The procedure, abridged:
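Luciferase-expressing GL261-Luc seeded at 3 × 10^3/well in DMEM with 10% FBS; 24 h later exposed to compounds with 0.1% DMSO final for 72 h. Medium replaced by D-luciferin 150 μg mL-1 in complete medium, 15 min at 37 °C; luminescence read on plate reader, normalised to control. At least three experiments, at least four replicates each.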

Series [2] deals with BXPC-3. In words: Cytotoxicity against human BXPC-3 cells assessed as reduction in cell viability at 256 uM incubated for 72 hrs by CyQUANT assay. Type of series: functional, cell-based. A digest of the protocol:
(§1)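 BxPC3 (5 × 10^3/well) or primary C57BL/6 male mouse astrocytes (>90% GFAP-positive; 3 × 10^3/well) treated 24 h after plating for 72 h, 0.1% DMSO final. Stained 1 h at 37 °C with CyQUANT Direct nucleic acid stain plus background suppressor in HBSS; whole-well fluorescence imaged (Ex 488/Em 520 nm), normalised to control. At least three experiments, at least four replicates each.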

Series [3] deals with BXPC-3. The series is described as follows: Antiproliferative activity against human BXPC-3 cells assessed as reduction in cell index at 256 uM incubated for 72 hrs by xCELLigence real time cell analyser method. Format: functional, cell-based. A digest of the protocol:
(§2)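 Cells seeded on E16 xCELLigence plates (BxPC3 5 × 10^3/well; GL261-Luc and primary astrocytes 3 × 10^3/well), treated after 24 h in supplemented DMEM with 0.1% DMSO final. Impedance cell index read hourly for 72 h, normalised to control (100% viability). At least three independent experiments, two replicates each; ANOVA with Dunnett's test.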

Series [4] concerns Astrocyte. In words: Cytotoxicity against mouse astrocyte cells assessed as reduction in cell viability at 256 uM incubated for 72 hrs by CyQUANT assay. Type of series: toxicity, cell-based. A digest of the protocol: as §1
The test system of series [5] is GL261. In words: Induction of apoptosis in mouse GL261 cells transfected with luciferase gene assessed as increase in caspase 3/7 activation at 256 uM incubated for 72 hrs by laser scanning imaging analysis. Type of series: functional, cell-based. The procedure, abridged: (§3)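 BxPC3 (5 × 10^3/well) or GL261-Luc (3 × 10^3/well) exposed 24 h post-plating for 72 h, 0.1% DMSO final. CellEvent caspase-3/7 green reagent 1 h at 37 °C; whole-well fluorescence imaged (Ex 488/Em 520 nm). Cells then fixed, permeabilised, blocked and stained with CellTag 700 (Ex 685/Em 720 nm); caspase signal normalised to cell number, expressed as fold over control. At least three experiments, at least four replicates each.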

The test system of series [6] is BXPC-3. In words: Induction of apoptosis in human BXPC-3 cells assessed as increase in caspase 3/7 activation at 256 uM incubated for 72 hrs by laser scanning imaging analysis. Format: functional, cell-based. A digest of the protocol:
as §3

In series [7] the test system is GL261. The series is described as follows: Antiproliferative activity against mouse GL261 cells transfected with luciferase gene assessed as reduction in cell index at 256 uM incubated for 72 hrs by xCELLigence real time cell analyser method. Format: functional, cell-based. A digest of the protocol:
as §2

For series [8], the system named is Astrocyte. In words: Cytotoxicity against mouse astrocyte cells assessed as reduction in cell index at 256 uM incubated for 72 hrs by xCELLigence real time cell analyser method relative to control. Format: toxicity, cell-based. Details: scale not given: the % may be the effect or the level left. The procedure, abridged:
as §2

In series [9] the test system is GL261. In words: Induction of apoptosis in mouse GL261 cells transfected with luciferase gene assessed as fold increase in caspase 3/7 activation at 128 uM incubated for 72 hrs by laser scanning imaging analysis. Type of series: functional. The procedure, abridged: as §3
In series [10] the test system is BXPC-3. In words: Antiproliferative activity against human BXPC-3 cells assessed as reduction in cell index at 128 uM incubated for 72 hrs by xCELLigence real time cell analyser method relative to control. Type of series: functional. Details: scale not given: the % may be the effect or the level left. The procedure, abridged:
(§4)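 Real-time impedance: cells seeded on E16 plates (BxPC3 5 × 10^3/well; GL261-Luc and primary astrocytes 3 × 10^3/well), treated after 24 h in DMEM/10% FBS with 0.1% DMSO final. Cell index read hourly for 72 h and normalised to control (100% viability). At least three independent experiments, duplicates each; mean ± S.D.; ANOVA with Dunnett's test.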

In series [11] the test system is BXPC-3. In words: Induction of apoptosis in human BXPC-3 cells assessed as fold increase in caspase 3/7 activation at 128 uM incubated for 72 hrs by laser scanning imaging analysis. Format: functional. A digest of the protocol:
(§5)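 BxPC3 (5 × 10^3/well) or GL261-Luc (3 × 10^3/well) were dosed 24 h after seeding for 72 h (0.1% DMSO final). CellEvent caspase-3/7 reagent was added for 1 h at 37 °C and whole-well fluorescence imaged (Ex 488/Em 520 nm). Cells were then fixed, permeabilised, blocked and stained with CellTag 700 (Ex 685/Em 720 nm) for cell number. Signal per cell is given as fold over control. ≥3 experiments, ≥4 replicates.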

In series [12] the test system is GL261. In words: Antiproliferative activity against mouse GL261 cells transfected with luciferase gene assessed as reduction in ATP release at 128 uM incubated for 72 hrs in presence of D-luciferin by luminescence based SpectraMax M5 microplate reader analysis. Format: functional. Details: scale not given: the % may be the effect or the level left. The procedure, abridged: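 Luciferase-expressing GL261 cells were seeded at 3 × 10^3/well, then dosed 24 h later for 72 h in supplemented DMEM with 0.1% DMSO final. Medium was replaced with D-luciferin (150 µg/mL in complete medium) for 15 min at 37 °C, and luminescence was read on a plate reader and normalised to control. ≥3 experiments, ≥4 replicates.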

In series [13] the test system is Astrocyte. In words: Cytotoxicity against mouse astrocyte cells assessed as reduction in cell viability at 128 uM incubated for 72 hrs by CyQUANT assay. Format: toxicity, cell-based. The procedure, abridged: (§6)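 BxPC3 (5 × 10^3/well) or primary astrocytes (3 × 10^3/well) were dosed 24 h after plating, in supplemented DMEM with 0.1% DMSO final, for 72 h. Stained 1 h at 37 °C with CyQUANT Direct nucleic acid stain plus background suppressor in HBSS. Whole-well fluorescence imaged (Ex 488/Em 520 nm) and normalised to control. ≥3 experiments, ≥4 replicates.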

For series [14], the system named is BXPC-3. In words: Cytotoxicity against human BXPC-3 cells assessed as reduction in cell viability at 128 uM incubated for 72 hrs by CyQUANT assay relative to control. Type of series: functional. A digest of the protocol:
as §6

The subject of series [15] is Astrocyte. The series is described as follows: Cytotoxicity against mouse astrocyte cells assessed as reduction in cell index at 128 uM measured after 4 hrs by xCELLigence real time cell analyser method. Type of series: toxicity, cell-based. The procedure, abridged:
as §4

The subject of series [16] is Astrocyte. The series is described as follows: Cytotoxicity against mouse astrocyte cells assessed as reduction in cell index at 128 uM incubated for 72 hrs by xCELLigence real time cell analyser method relative to control. Type of series: toxicity, cell-based. On the set-up: scale not given: the % may be the effect or the level left. A digest of the protocol: as §4

Series [17] has as its system GL261. The series is described as follows: Antiproliferative activity against mouse GL261 cells transfected with luciferase gene assessed as reduction in cell index at 128 uM incubated for 72 hrs by xCELLigence real time cell analyser method. Format: functional, cell-based. The procedure, abridged: as §4
For series [18], the system named is BXPC-3. The series is described as follows: Cytotoxicity against human BXPC-3 cells assessed as reduction in cell viability at 128 uM incubated for 72 hrs by CyQUANT assay. Format: functional, cell-based. A digest of the protocol: as §6
Series [19] deals with BXPC-3. In words: Induction of apoptosis in human BXPC-3 cells assessed as increase in caspase 3/7 activation at 128 uM incubated for 72 hrs by laser scanning imaging analysis. Type of series: functional, cell-based. A digest of the protocol: as §5
Series [20] has as its system GL261. The series is described as follows: Induction of apoptosis in mouse GL261 cells transfected with luciferase gene assessed as increase in caspase 3/7 activation at 128 uM incubated for 72 hrs by laser scanning imaging analysis. Format: functional, cell-based. A digest of the protocol:
as §5

Series [21] concerns BXPC-3. In words: Antiproliferative activity against human BXPC-3 cells assessed as reduction in cell index at 128 uM incubated for 72 hrs by xCELLigence real time cell analyser method. Format: functional, cell-based. A digest of the protocol:
as §4

In the case of `CC(C)OC(=O)[C@H](C)N`, the outcome in [1], in [2], in series [3], in [5], in series [6] and in series [7] was inactive. Moreover, the Activity in series [4] is recorded as 12%; in series [8] it was 11%.
On to `C[C@H](N)C(=O)OCc1ccccc1`, for which the result in [1], in [2], in [3], in series [5], in [6] and in series [7] was inactive. In addition, the Activity in series [4] is reported as 8%; in series [8] it was 11%.
As for `Oc1cccc2ccccc12` [1-NAPHTHOL], the “fold change (FC)” value in [9] worked out at 2; in series [11], 2.2. For the same compound, the Activity in series [10] is 51%; in series [12], 53%; in series [13], 29%; in series [14] it was 53%; in [15] it was “Toxic”.
Take `Oc1ccc2ccccc2c1` [BETANAPHTHOL]: the Activity is listed as 46% in series [16]; 94% in [10]; 39% in series [12]; 29% in series [13]; 90% in [14]; “Toxic” in [15]. Also, the “fold change (FC)” value in [11] amounted to 8.1.
Consider `Oc1ccccc1` [PHENOL], for which the Activity in series [16] is 11%; in series [13], 8%. The outcome in [17], in series [18], in series [19], in series [12], in series [20] and in series [21] was inactive.
For the compound `OCc1ccccc1O` [SALICYL ALCOHOL], the Activity in series [16] stood at 11%; in [13], 22%. In addition, the result in series [17], in series [18], in series [19], in [12], in series [20] and in [21] was inactive.
